Data set [1] can be described thus: % metabolized in monkey S-9 after 2 hours (1 ug/ml). It counts as ADME. To be noted: simiiformes, monkey S-9 fraction; read-out: Activity. The gist of the method:
(§1)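 Monkey liver homogenised at 0 °C in 3 volumes isotonic KCl (0.05 M phosphate, pH 7.4), spun 9000g 30 min to give S-9. Triplicate incubations at 37 °C for 2 h with cofactor mix (glucose-6-phosphate, NADP, nicotinamide, MgCl2), final drug 1 or 10 μg/mL. Parent measured by fluorescence HPLC after MeOH protein precipitation; % metabolized = 100% minus % remaining at 2 h versus t=0.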

Data set [2] in a line: % metabolized in monkey S-9 after 2 hours (10 ug/ml). It counts as ADME. Particulars: simiiformes, monkey S-9 fraction; read-out: Activity. An outline of the steps: as §1
A short description of data set [3]: Aqueous solubility. The class given is physicochemical. Particulars: read-out: S. An outline of the steps: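 A 10-mg sample was placed in 0.5 mL water and diluted stepwise up to 10 mL, or until it dissolved. Solubility is reported in mg/mL.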
The species named for data set [4] is Homo sapiens. Briefly: Inhibition of human platelet aggregation induced by ADP after 3 min incubation with platelet rich plasma. To be noted: 0.05 h. It counts as functional. The gist of the method:
(§2)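 Human platelet-rich plasma was preincubated with drug for 3 min (standard) or 15 min, then aggregation was induced with 5.86 μM ADP. Aggregation at a range of drug concentrations was compared with vehicle-treated controls, and IC50 was taken from dose-response curves. Values are single, duplicate or triplicate (with SD) determinations.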

The species entered for data set [5] is Homo sapiens. Briefly: Inhibition of human platelet aggregation induced by ADP after 15 min incubation with platelet rich plasma. It counts as functional. To be noted: 0.25 h. An outline of the steps: as §2
The target in data set [6] is T1, Phosphodiesterase 3 (Homo sapiens, UniProt Q14432+Q13370). Description: Inhibition of human platelet aggregation cAMP PDE in vitro. The class given is functional. The gist of the method:
(§3)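 Human platelet cAMP PDE assay run as in an earlier protocol, except that the [3H]adenosine product was resolved on DEAE Sephadex. Values are means of duplicate (deviation under 50% of mean) or triplicate determinations.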

Data set [7] in a line: half-life (t1/2 min). The class given is ADME. Particulars: for T1/2: 2 h. An outline of the steps: (§4)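 Same monkey liver S-9 incubation (37 °C, final drug 1 or 10 μg/mL, triplicate). Aliquots taken at 0, 15, 30, 60, 90 and 120 min, quenched with MeOH and analysed for parent by fluorescence HPLC peak height. Half-life = ln 2 divided by the slope of a least-squares linear regression of peak height against time.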

A short description of data set [8]: % metabolized in monkey S-9 after 2 hours (10 ug/mL). The class given is ADME. To be noted: simiiformes, monkey S-9 fraction; read-out: Activity. An outline of the steps:
as §1

The nature of data set [9]: t1/2 (min). The class given is ADME. An outline of the steps: as §4
Data set [10] has as its target T1, Phosphodiesterase 3. Description: Inhibition of human blood platelet c-AMP phosphodiesterase. It counts as functional. The gist of the method: as §3

We go through 16 molecules from ChEMBL document CHEMBL1126868, “Inhibitors of blood platelet cAMP phosphodiesterase. 4. Structural variation of the side-chain terminus of water-soluble 1,3-dihydro-2H-imidazo[4,5-b]quinolin-2-one derivatives” (J Med Chem, 1993).

Where “and” joins values, the source holds several entries; their conditions need not be identical. Equal entries are not always repeated. Bounds are passed on as bounds.

As to `Cl.O=C(NCCCOc1ccc2[nH]c3nc(O)nc-3cc2c1)N1CCN(CC2CCCCC2)CC1`, the metabolised at 2 h, 1 ug/ml in data set [1] amounted to 58.5%. Besides, the metabolised at 2 h, 10 ug/ml in data set [2] turned out to be 23.6%. Also, the solubility in data set [3] is over 20000 µg/mL. Further, the IC50 turned out to be 72 nM in data set [4], 18 nM in data set [5] and 1.13 nM in data set [6].

As for `Cl.O=S(=O)(CCCOc1ccc2[nH]c3nc(O)nc-3cc2c1)C1CCN(CC2CCCCC2)CC1`, the metabolised at 2 h, 10 ug/ml in data set [2] was determined as 15.2%. Further, the solubility in [3] is over 10000 µg/mL. The molecule further came in with a half-life in data set [7] of 7.55 h. The figures for the IC50 in data set [4], in data set [5] and in [6] were 30 nM, 8.4 nM and 1.13 nM, respectively.

For the molecule `Cl.Oc1nc2cc3cc(OCCCc4nnnn4C4CCN(Cc5ccccc5)CC4)ccc3[nH]c-2n1`, the metabolised at 2 h, 1 ug/ml in data set [1] amounted to 7.2%. The solubility in data set [3] is over 10000 µg/mL. In [7], this molecule came in with a half-life of 15.8 h. The figures for the IC50 in data set [4], in [5] and in data set [6] were 39 nM, 4 nM and 0.84 nM, respectively.

As for `Cl.O=S(=O)(CCCOc1ccc2[nH]c3nc(O)nc-3cc2c1)C1CCN(Cc2ccccc2)CC1`, in data set [1], the metabolised at 2 h, 1 ug/ml is 25.2%. In data set [2], the metabolised at 2 h, 10 ug/ml amounted to 9.6%. Besides, the solubility in data set [3] was over 10000 µg/mL. The IC50 in data set [4] stood at 25 nM; in [5], 6.4 nM; in data set [6], 0.63 nM.

Regarding `Cl.Oc1nc2cc3cc(OCCCc4nnnn4C4CCN(Cc5ccc(F)cc5)CC4)ccc3[nH]c-2n1`, in data set [1], the metabolised at 2 h, 1 ug/ml is 4.9%. Also, the solubility in data set [3] was over 10000 µg/mL. In data set [7], this molecule yielded a half-life of 24.6 h. The concentration for half-maximal inhibition (IC50) in data set [4] came to 32 nM; in [5], 8 nM; in data set [6] it was 1.03 nM.

As for `CCC(CC)CN1CCC(n2nnnc2CCCOc2ccc3[nH]c4nc(O)nc-4cc3c2)CC1.Cl`, the metabolised at 2 h, 1 ug/ml in data set [1] was determined as 31.3%. The solubility in data set [3] was over 10000 µg/mL. This molecule returned a half-life in data set [7] of 3.37 h. In addition, the IC50 amounted to 12 nM in data set [4], 3 nM in data set [5] and 0.81 nM in [6].

Take `Cl.Oc1nc2cc3cc(OCCCc4nnnn4C4CCN(CC5CCCCC5)CC4)ccc3[nH]c-2n1`: in [1], the metabolised at 2 h, 1 ug/ml is 22.9%. Moreover, the solubility in [3] was over 10000 µg/mL. Also, the half-life in [7] came out at 5.13 h. Also, the IC50 in data set [4] stood at 16 nM; in data set [5], 3 nM; in data set [6], 0.81 nM.

As to `Cl.O=C(NCCCOc1ccc2[nH]c3nc(O)nc-3cc2c1)N1CCN(Cc2ccc(F)cc2)CC1`, the metabolised at 2 h, 10 ug/ml in data set [2] was 70%. For the same molecule, in data set [3], the solubility was over 20000 µg/mL. The same molecule registered a half-life in data set [7] of 1.08 h. Besides, the values for the concentration for half-maximal inhibition (IC50) in data set [4], in [5] and in [6] were 350 nM, 50 nM and 2.78 nM, respectively.

On to `CCC(CC)CN1CCN(C(=O)NCCCOc2ccc3[nH]c4nc(O)nc-4cc3c2)CC1.Cl`, for which the metabolised at 2 h, 10 ug/ml in data set [2] is 37.3%. For the same molecule, the solubility in data set [3] was over 20000 µg/mL. Besides, the half-life in [7] was 2.68 h. For the same molecule, the 50% inhibitory concentration (IC50) in [4] was determined as 42 nM; in data set [5], 7 nM; in data set [6] it was 1.25 nM.

Consider `Cl.O=S(=O)(CCCOc1ccc2[nH]c3nc(O)nc-3cc2c1)N1CCN(CC2CCCCC2)CC1`, for which, in data set [2], the metabolised at 2 h, 10 ug/ml turned out to be 49.4%. Moreover, in [3], the solubility is over 20000 µg/mL. The half-life in data set [7] came to 2.02 h. The results for the IC50 in [4], in data set [5] and in data set [6] were 110 nM, 60 nM and 2.56 nM, respectively.

Consider `Cl.O=C(NCCCOc1ccc2[nH]c3nc(O)nc-3cc2c1)N1CCN(Cc2ccccc2)CC1`, for which, in data set [2], the metabolised at 2 h, 10 ug/ml came to 46.8%. The solubility in [3] is over 20000 µg/mL. In [7], this molecule gave a half-life of 2.17 h. The half-inhibitory concentration (IC50) in data set [4] was determined as 310 nM; in data set [5], 50 nM; in [6] it was 1.11 nM.

Consider `Cl.O=S(=O)(CCCOc1ccc2[nH]c3nc(O)nc-3cc2c1)C1CCN(Cc2ccc(F)cc2)CC1`, for which the metabolised at 2 h, 10 ug/mL in data set [8] is 53%. Moreover, the half-life in data set [9] is 2 h. For the same molecule, the solubility in data set [3] is over 10000 µg/mL. Besides, the 50% inhibitory concentration (IC50) in data set [4] came out at 20 nM; in data set [5] it was 8.4 nM; in [10], 1 nM.

Consider `CCC(CC)CN1CCC(S(=O)(=O)CCCOc2ccc3[nH]c4nc(O)nc-4cc3c2)CC1.Cl`, for which the metabolised at 2 h, 1 ug/ml in data set [1] was 17%. Besides, the metabolised at 2 h, 10 ug/ml in data set [2] is 22.4%. Also, the solubility in data set [3] was under 10000 µg/mL. For the same molecule, the half-life in data set [7] is 6.08 h. Besides, the T1/2 in [7] was found to be 7.05 h. Moreover, the IC50 in data set [4] was 39 nM; in data set [5], 9 nM; in [6], 1.13 nM.

For the molecule `Cl.O=S(=O)(CCCOc1ccc2[nH]c3nc(O)nc-3cc2c1)N1CCN(Cc2ccc(F)cc2)CC1`, the metabolised at 2 h, 1 ug/ml in [1] came to 29.4%. Also, the metabolised at 2 h, 10 ug/ml in data set [2] was 18%. The solubility in data set [3] is over 20000 µg/mL. In addition, the half-life in data set [7] amounted to 6.75 h. In data set [7], the T1/2 came out at 4.02 h. The IC50 turned out to be 280 nM in data set [4], 35 nM in data set [5] and 4.96 nM in [6].

`Cl.O=S(=O)(CCCOc1ccc2[nH]c3nc(O)nc-3cc2c1)N1CCN(Cc2ccccc2)CC1`: the metabolised at 2 h, 1 ug/ml in data set [1] was 67.7%. Moreover, the metabolised at 2 h, 10 ug/ml in data set [2] was 21.2%. In data set [3], the solubility is over 20000 µg/mL. In addition, the IC50 came out at 130 nM in data set [4], 60 nM in data set [5] and 5.42 nM in [6].

With `O=C(CCCOc1ccc2[nH]c3nc(O)nc-3cc2c1)N1CCN(CC2CCCCC2)CC1`, the metabolised at 2 h, 1 ug/ml in data set [1] is 40.6%. Further, the metabolised at 2 h, 10 ug/ml in [2] was 21.7%. The T1/2 in data set [7] was 5.55 h and 2.4 h.
